Experimental data published in ChEMBL document CHEMBL1123302, “Antagonists of substance P. Further modifications of substance P antagonists obtained by replacing either positions 7, 9 or 7, 8 and 11 of SP with D-amino acid residues” (J Med Chem, 1986).

Legend:
[1] = molecular target: Substance-P receptor (Cavia porcellus) (UniProt P30547); test: In vitro inhibition of substance P (6-11) hexapeptide induced contractions of the guinea pig ileum at 5 uM.; assay type: tissue-based
In short: (§1)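 Agonist (SP or SP(6-11)-hexapeptide) dose-response curves on a 3-min cycle with 1-min contact, then washout. Dose ratio = agonist EC50 with antagonist / EC50 alone. At least two preparations per compound; ratios below 2 taken as insignificant.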

[2] = molecular target: Metabotropic glutamate receptor 3 (Rattus norvegicus) (UniProt P31422); test: Antagonistic activity against Glutamate receptor in rat spinal cord at concentration of 50 uM.; assay type: functional, tissue-based
In short: (§2)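 Neonatal rat spinal cord, hemisected sagittally, superfused at 1 mL/min with oxygenated Krebs-Henseleit medium containing 0.5% urethane at room temperature. Agonists were given in 2-mL doses in the superfusate. Antagonist was superfused continuously for at least 15 min before agonist retesting. Read-out was ventral root depolarization (DC potential, ventral root vs cord body), measured as amplitude and area of response.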

[3] = molecular target: Substance-P receptor (Rattus norvegicus) (UniProt P14600); test: Antagonistic activity against Substance P(6-11) receptor in rat spinal cord at concentration of 10 uM.
[4] = molecular target: Metabotropic glutamate receptor 3 (Rattus norvegicus) (UniProt P31422); test: Antagonistic activity against Glutamate receptor in rat spinal cord at concentration of 10 uM.; assay type: functional, tissue-based; in short: as §2
[5] = molecular target: Substance-P receptor (Rattus norvegicus) (UniProt P14600); test: Antagonistic activity against Substance P receptor in rat spinal cord at concentration of 50 uM.
Substance-P receptor = Substance-P receptor (Rattus norvegicus, UniProt P14600); test: Histamine releasing activity of Substance P from isolated rat peritoneal mast cells; assay type: functional
In short: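 Histamine release from isolated rat peritoneal mast cells, method of Fretwell et al. Dose-response curves were built over a range of concentrations, and EC50 values were calculated from the curves.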

[6] = tested on: muscarinic acetylcholine receptor (Rattus norvegicus); test: Antagonistic activity against Carbachol receptor in rat spinal cord at concentration of 50 uM.
[7] = molecular target: Substance-P receptor (Cavia porcellus) (UniProt P30547); test: Antagonistic activity against Substance P(6-11) receptor in guinea pig ileum at concentration of 1 uM.; assay type: functional, tissue-based
In short: (§3)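 Distal ileum from Dunkin-Hartley guinea pigs (300-350 g, both sexes), held in a 5-mL bath of Krebs solution at 37 °C gassed with 95% O2/5% CO2. Agonist dose-response curves ran on a 3-min cycle with 1-min contact, then washout. Dose ratio = agonist EC50 with antagonist / EC50 alone. At least two preparations per compound; ratios below two were taken as insignificant.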

[8] = molecular target: Substance-P receptor (Cavia porcellus) (UniProt P30547); test: Antagonistic activity against Substance P receptor in guinea pig ileum at concentration of 1 uM.; assay type: functional, tissue-based; in short: as §3
[9] = molecular target: Substance-P receptor (Cavia porcellus) (UniProt P30547); test: In vitro inhibition of substance P induced contractions of the guinea pig ileum at 5 uM.; assay type: tissue-based; in short: as §1
[10] = molecular target: Substance-P receptor (Rattus norvegicus) (UniProt P14600); test: Antagonistic activity against Substance P(6-11) receptor in rat spinal cord at concentration of 50 uM.
[11] = tested on: muscarinic acetylcholine receptor (Rattus norvegicus); test: Antagonistic activity against Carbachol receptor in rat spinal cord at concentration of 10 uM.
[12] = molecular target: Substance-P receptor (Rattus norvegicus) (UniProt P14600); test: Antagonistic activity against Substance P receptor in rat spinal cord at concentration of 10 uM.
[13] = molecular target: Metabotropic glutamate receptor 3 (Rattus norvegicus) (UniProt P31422); test: Antagonistic activity against Glutamate receptor in rat spinal cord at concentration of 0.5 uM.; assay type: functional, tissue-based; in short: as §2
[14] = molecular target: Substance-P receptor (Cavia porcellus) (UniProt P30547); test: (§4) Antagonistic activity against Substance P receptor in guinea pig ileum at concentration of 10.0 uM.; assay type: functional, tissue-based; in short: as §3
[15] = molecular target: Metabotropic glutamate receptor 3 (Rattus norvegicus) (UniProt P31422); test: Antagonistic activity against Glutamate receptor in rat spinal cord at concentration of 10.0 uM.; assay type: functional, tissue-based; in short: as §2
[16] = molecular target: Substance-P receptor (Cavia porcellus) (UniProt P30547); test: Antagonistic activity against Substance P receptor in guinea pig ileum at concentration of 0.5 uM.; assay type: functional, tissue-based; in short: as §3
[17] = molecular target: Substance-P receptor (Cavia porcellus) (UniProt P30547); test: (§5) Antagonistic activity against Substance P receptor in guinea pig ileum at concentration of 5.0 uM.; assay type: functional, tissue-based; in short: as §3
[18] = molecular target: Substance-P receptor (Cavia porcellus) (UniProt P30547); test: Antagonistic activity against Substance P(6-11) receptor in guinea pig ileum at concentration of 0.5 uM.; assay type: functional, tissue-based; in short: as §3
[19] = molecular target: Substance-P receptor (Cavia porcellus) (UniProt P30547); test: Antagonistic activity against Substance P(6-11) receptor in guinea pig ileum at concentration of 1.0 uM.; assay type: functional, tissue-based; in short: as §3
[20] = molecular target: Substance-P receptor (Cavia porcellus) (UniProt P30547); test: as §4; assay type: functional, tissue-based; in short: as §3; remark: listed apart in the source
[21] = molecular target: Metabotropic glutamate receptor 3 (Rattus norvegicus) (UniProt P31422); test: Antagonistic activity against Glutamate receptor in rat spinal cord at concentration of 1.0 uM.; assay type: functional, tissue-based; in short: as §2
[22] = molecular target: Substance-P receptor (Cavia porcellus) (UniProt P30547); test: Antagonistic activity against Substance P receptor in guinea pig ileum at concentration of 1.0 uM.; assay type: functional, tissue-based; in short: as §3
[23] = molecular target: Metabotropic glutamate receptor 3 (Rattus norvegicus) (UniProt P31422); test: Antagonistic activity against Glutamate receptor in rat spinal cord at concentration of 5.0 uM.; assay type: functional, tissue-based; in short: as §2
[24] = molecular target: Substance-P receptor (Cavia porcellus) (UniProt P30547); test: as §5; assay type: functional, tissue-based; in short: as §3; remark: listed apart in the source
[25] = molecular target: Metabotropic glutamate receptor 3 (Rattus norvegicus) (UniProt P31422); test: Antagonistic activity against Glutamate receptor in rat spinal cord at concentration of 50.0 uM.; assay type: functional, tissue-based; in short: as §2
[26] = molecular target: Substance-P receptor (Rattus norvegicus) (UniProt P14600); test: Antagonistic activity against Substance P(6-11) receptor in rat spinal cord at concentration of 25 uM.
[27] = molecular target: Substance-P receptor (Rattus norvegicus) (UniProt P14600); test: Antagonistic activity against Substance P receptor in rat spinal cord at concentration of 25 uM.
[28] = molecular target: Metabotropic glutamate receptor 3 (Rattus norvegicus) (UniProt P31422); test: Antagonistic activity against Glutamate receptor in rat spinal cord at concentration of 25 uM.; assay type: functional, tissue-based; in short: as §2
[29] = molecular target: Substance-P receptor (Cavia porcellus) (UniProt P30547); test: In vitro inhibition of substance P induced contractions of the guinea pig ileum at 10 uM.; assay type: tissue-based; in short: as §1
[30] = molecular target: Substance-P receptor (Rattus norvegicus) (UniProt P14600); test: Antagonistic activity against Substance P receptor in rat spinal cord at concentration of 20 uM.
[31] = molecular target: Substance-P receptor (Rattus norvegicus) (UniProt P14600); test: Antagonistic activity against Substance P(6-11) receptor in rat spinal cord at concentration of 20 uM.
[32] = molecular target: Metabotropic glutamate receptor 3 (Rattus norvegicus) (UniProt P31422); test: Antagonistic activity against Glutamate receptor in rat spinal cord at concentration of 20 uM.; assay type: functional, tissue-based; in short: as §2

Sequence of Substance-P receptor (Cavia porcellus) (P30547 whole entry): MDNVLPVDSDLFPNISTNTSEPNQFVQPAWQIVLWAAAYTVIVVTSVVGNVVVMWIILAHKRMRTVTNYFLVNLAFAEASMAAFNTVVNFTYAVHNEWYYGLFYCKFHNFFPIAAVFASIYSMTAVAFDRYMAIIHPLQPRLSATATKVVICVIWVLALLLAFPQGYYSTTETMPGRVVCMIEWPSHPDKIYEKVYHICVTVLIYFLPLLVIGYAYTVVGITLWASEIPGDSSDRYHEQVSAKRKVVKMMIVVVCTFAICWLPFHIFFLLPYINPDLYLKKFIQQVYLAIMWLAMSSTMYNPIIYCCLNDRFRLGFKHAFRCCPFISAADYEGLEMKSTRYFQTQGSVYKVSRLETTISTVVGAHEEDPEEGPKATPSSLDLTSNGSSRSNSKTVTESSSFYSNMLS
Sequence of Metabotropic glutamate receptor 3 (Rattus norvegicus) (P31422 23-879 limits assumed): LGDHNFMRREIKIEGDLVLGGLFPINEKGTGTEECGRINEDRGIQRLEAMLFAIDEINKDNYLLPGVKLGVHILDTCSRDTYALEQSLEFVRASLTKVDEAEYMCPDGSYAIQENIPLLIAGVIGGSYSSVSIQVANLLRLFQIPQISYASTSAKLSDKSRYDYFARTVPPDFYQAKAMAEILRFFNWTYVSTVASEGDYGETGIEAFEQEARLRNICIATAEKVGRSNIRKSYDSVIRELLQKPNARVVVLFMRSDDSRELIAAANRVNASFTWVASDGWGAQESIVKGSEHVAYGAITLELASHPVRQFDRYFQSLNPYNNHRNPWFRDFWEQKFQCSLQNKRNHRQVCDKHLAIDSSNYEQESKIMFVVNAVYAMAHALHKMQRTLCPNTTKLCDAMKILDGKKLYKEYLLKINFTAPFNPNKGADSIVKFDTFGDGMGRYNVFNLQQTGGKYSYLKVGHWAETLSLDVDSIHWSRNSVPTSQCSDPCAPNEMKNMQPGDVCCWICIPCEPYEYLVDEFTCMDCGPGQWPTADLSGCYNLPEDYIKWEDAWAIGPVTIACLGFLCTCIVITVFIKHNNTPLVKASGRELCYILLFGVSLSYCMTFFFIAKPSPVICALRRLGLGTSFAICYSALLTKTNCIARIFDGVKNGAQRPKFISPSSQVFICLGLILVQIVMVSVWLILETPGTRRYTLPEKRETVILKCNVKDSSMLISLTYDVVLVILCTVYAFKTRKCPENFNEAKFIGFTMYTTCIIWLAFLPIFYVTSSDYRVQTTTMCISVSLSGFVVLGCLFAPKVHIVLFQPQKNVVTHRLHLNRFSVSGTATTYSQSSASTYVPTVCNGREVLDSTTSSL
Sequence of Substance-P receptor (Rattus norvegicus) (P14600 whole entry, looked up): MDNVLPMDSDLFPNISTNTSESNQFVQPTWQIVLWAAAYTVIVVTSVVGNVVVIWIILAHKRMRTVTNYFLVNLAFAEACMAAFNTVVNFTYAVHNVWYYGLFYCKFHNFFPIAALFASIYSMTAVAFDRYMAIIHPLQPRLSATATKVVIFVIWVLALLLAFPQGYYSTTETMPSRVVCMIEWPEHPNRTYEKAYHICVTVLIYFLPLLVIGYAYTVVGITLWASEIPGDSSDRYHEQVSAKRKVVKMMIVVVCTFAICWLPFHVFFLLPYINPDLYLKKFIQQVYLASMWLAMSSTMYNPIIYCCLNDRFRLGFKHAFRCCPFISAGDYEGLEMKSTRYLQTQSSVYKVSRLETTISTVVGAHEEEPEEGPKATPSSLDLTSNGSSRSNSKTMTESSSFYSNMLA
Sequence of Substance-P receptor (P14600 whole entry): as the sequence (P14600 whole entry, looked up) above

SMILES: COC(=O)[C@H](CCSC)NC(=O)[C@H](CC(C)C)NC(=O)[C@@H](Cc1c[nH]c2ccccc12)NC(=O)[C@H](Cc1ccccc1)NC(=O)[C@@H](Cc1ccccc1)NC(=O)[C@H](CCCN=C(N)N)NC(=O)[C@H](CC(N)=O)NC(=O)OC(C)(C)C
- Activity [1]: 16 dose ratio
- Change in amplitude response [2]: 11%
- Change in amplitude response [3]: -56%
- Change in amplitude response [4]: -3%
- Change in amplitude response [5]: -17%
- IC50 (Substance-P receptor): 500 µM
- Change in amplitude response [6]: -40%
- Activity [7]: 4.4 dose ratio
- Activity [8]: < 2 dose ratio
- Activity [9]: 2.1 dose ratio
- Change in amplitude response [10]: -79%
- Change in amplitude response [11]: -26%
- Change in amplitude response [12]: 15%

SMILES: COC(=O)[C@@H](CCSC)NC(=O)[C@@H](CC(C)C)SCCNC(=O)[C@@H](Cc1ccccc1)NC(=O)[C@H](Cc1ccccc1)NC(=O)[C@H](CCC(N)=O)NC(=O)[C@H](CCC(N)=O)NC(=O)[C@H]1CCCN1C(=O)[C@H](CCCCNC(=O)OCc1ccccc1)NC(=O)[C@H]1CCCN1C(=O)[C@H](CCCN=C(N)N)NC(=O)OCc1ccccc1
- Change in amplitude response [13]: -7%
- Activity [14]: 52 dose ratio
- Change in amplitude response [15]: -31%
- Activity [16]: 2.4 dose ratio
- Activity [17]: 38 dose ratio
- Activity [18]: 4.2 dose ratio
- Activity [19]: 20.1 dose ratio
- Activity [20]: 52 dose ratio
- Change in amplitude response [21]: -12%
- Activity [22]: 3.4 dose ratio
- Change in amplitude response [23]: -23%
- Activity [24]: 38 dose ratio
- Change in amplitude response [25]: -25%

SMILES: COC(=O)[C@@H](CCSC)NC(=O)[C@H](CC(C)C)NC(=O)CNC(=O)[C@@H](Cc1c[nH]c2ccccc12)NC(=O)[C@@H](Cc1c[nH]c2ccccc12)NC(=O)[C@H](CCC(N)=O)NC(=O)[C@H](CCC(N)=O)NC(=O)[C@@H]1CCCN1C(=O)[C@H](CCCCNC(=O)OCc1ccccc1)NC(=O)[C@@H]1CCCN1C(=O)[C@H](CCCN=C(N)N)NC(=O)OCc1ccccc1
- Change in amplitude response [26]: -77%
- Change in amplitude response [27]: 18%
- Change in amplitude response [3]: -33%
- Change in amplitude response [4]: -3%
- Change in amplitude response [28]: -13%
- Change in amplitude response [6]: -24%
- Activity [29]: 10.5 dose ratio
- Change in amplitude response [10]: -75%
- Change in amplitude response [11]: -6%
- Change in amplitude response [12]: 19%

SMILES: COC(=O)[C@H](CCSC)NC(=O)[C@H](CC(C)C)NC(=O)[C@@H](Cc1c[nH]c2ccccc12)NC(=O)[C@H](Cc1ccccc1)NC(=O)[C@@H](Cc1ccccc1)NC(=O)[C@H](CCCN=C(N)N)NC(=O)[C@H](CC(N)=O)NC(=O)[C@@H]1CCCN1C(=O)[C@H](CCCCNC(=O)OCc1ccccc1)NC(=O)[C@@H]1CCCN1C(=O)[C@H](CCCN=C(N)N)NC(=O)OC(C)(C)C
- Change in amplitude response [30]: 17%
- Activity [1]: 5.1 dose ratio
- Change in amplitude response [31]: -85%
- Change in amplitude response [32]: -9%
- Activity [7]: 3.1 dose ratio
- Activity [8]: 3.1 dose ratio
- Activity [9]: 2.8 dose ratio
